Experimental data published in ChEMBL document CHEMBL6134770, “Miniaturized click chemistry and direct screening facilitate the discovery of triazole piperazine SARS-CoV-2 Mpro inhibitors with improved metabolic stability” (RSC Med Chem, 2025).
Active and inactive are the calls of the source. How the calls were made is not given here.

Tests used:
[1] = Metabolic stability in rat liver microsome assessed as parent compound remaining measured at 15 mins in presence of NADPH by LC-MS/MS analysis; format: ADME; conditions: liver microsomes, read-out: Stability
How it was run: (§1)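 Microsomes (0.5 mg/mL) and 1 μM compound (final) in 100 mM phosphate buffer were prewarmed 5 min at 37 °C. Reactions were started with NADPH-regenerating solution; a no-NADPH control was run. Samples at 0, 5, 15, 30 and 60 min were quenched with cold MeOH:acetonitrile 1:1 containing labetalol/tolbutamide internal standards. Percent remaining is mean of n = 2. t1/2 came from the slope, and CLint was scaled with factor 1800.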

SARS-CoV-2 [2] = assay: Antiviral activity against SARS-CoV-2 infected in African green monkey Vero E6 cells pre-infected with cells for 1 hr followed by compound treatment and measured after 25 to 26 hrs by ELISPOT assay; format: functional, organism-based; conditions: Severe acute respiratory syndrome coronavirus 2, Vero C1008
[3] = system: Severe acute respiratory syndrome coronavirus 2; assay: Inhibition of SARS-CoV-2 Main protease using MCA-AVLQSGFR-Lys(Dnp)-Lys-NH2 as substrate at 5 uM preincubated for 10 mins followed by substrate addition and measured after 10 mins by FRET assay relative to control; conditions: time 20.0 min
[4] = Metabolic stability in rat liver microsome assessed as half life measured up to 60 mins in presence of NADPH by LC-MS/MS analysis; format: ADME; conditions: liver microsomes; how it was run: as §1
[5] = Metabolic stability in rat liver microsome assessed as parent compound remaining measured immediately in presence of NADPH by LC-MS/MS analysis; format: ADME; conditions: liver microsomes, read-out: Stability; how it was run: as §1
[6] = Metabolic stability in rat liver microsome assessed as parent compound remaining measured at 5 mins in presence of NADPH by LC-MS/MS analysis; format: ADME; conditions: liver microsomes, read-out: Stability; how it was run: as §1
[7] = Inhibition of SARS-CoV-2 Main protease using MCA-AVLQSGFR-Lys(Dnp)-Lys-NH2 as substrate preincubated for 10 mins followed by substrate addition and measured after 10 mins by FRET assay; set-up: species or system Severe acute respiratory syndrome coronavirus 2
How it was run: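 Mpro (1.5 μM stock) was preincubated with purified compound for 10 min at 37 °C in Tris–HCl/NaCl, pH 7.3. FRET substrate was then added and fluorescence (ex 320/em 405) followed for 10 min. Inhibition was calculated from initial 60 s slopes versus control and blank wells. Compounds were tested at 0.1, 0.5, 1, 5 and 10 μM in three independent experiments, and IC50 was fitted.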

[8] = Metabolic stability in rat liver microsome assessed as parent compound remaining measured at 30 mins in presence of NADPH by LC-MS/MS analysis; format: ADME; conditions: liver microsomes, read-out: Stability; how it was run: as §1
[9] = Metabolic stability in rat liver microsome assessed as parent compound remaining measured at 60 mins in presence of NADPH by LC-MS/MS analysis; format: ADME; conditions: liver microsomes, read-out: Stability; how it was run: as §1
[10] = Metabolic stability in rat liver microsome assessed as intrinsic clearance measured up to 60 mins in presence of NADPH by LC-MS/MS analysis; format: ADME; conditions: liver microsomes; how it was run: as §1
[11] = Cytotoxicity against African green monkey Vero E6 cells assessed as cell viability measured for 26 hrs by MTS assay; format: toxicity, cell-based, Vero C1008; conditions: chlorocebus sabaeus
How it was run: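 Vero E6 cells were seeded at 1.7 × 10^4 per well in DMEM/10% FBS for 24 h. They were then exposed to compound in DMEM/5% FBS (final 1% DMSO) for 26 h at 37 °C, 5% CO2. MTS/PMS was added for 4 h and A490 read, minus media blank, normalised to DMSO wells. CC50 was fitted by four-parameter model with bottom fixed at zero, from ≥3 replicates.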

SARS-CoV-2 [12] = assay: Antiviral activity against SARS-CoV-2; format: functional, organism-based; conditions: Severe acute respiratory syndrome coronavirus 2
[13] = Drug degradation in rat liver microsome measured within 15 mins in presence of NADPH by LC-MS/MS analysis; format: ADME; conditions: liver microsomes, read-out: Drug degradation; how it was run: as §1

Structure (SMILES)	remaining at 0.25 h [1] [%]	EC50 (SARS-CoV-2 [2]) [µM]	inhibition [3]	half-life [4] [min]	remaining at 0 min [5] [%]	remaining at 5 min [6] [%]	IC50 [7] [µM]	remaining at 0.5 h [8] [%]	remaining at 1 h [9] [%]	CLint scaled [10] [mL/min/kg]	CC50 at 26 h [11] [µM]	EC50 (SARS-CoV-2 [12]) [µM]	metabolised at 0.25 h [13] [%]
O=C(c1cccnc1)N1CCN(c2ccc(Cl)c(Cl)c2)[C@H](c2cn(-c3ccc(CO)cc3)nn2)C1	36.5	6.99	Active	10.3	100	70.7	1.87	13.3	5.1	242			
O=C(c1cccnc1)N1CCN(c2ccc(Cl)c(Cl)c2)[C@H](c2cn(-c3ccc4c(c3)OCO4)nn2)C1		6.32	Active				2.23				> 100		
Cn1cnc(Cn2c(=O)[nH]/c(=N\c3cc4cn(C)nc4cc3Cl)n(Cc3cc(F)c(F)cc3F)c2=O)n1												0.11	
O=C(O)Cc1ccccc1Nc1c(Cl)cccc1Cl [DICLOFENAC]				16.6						150			
O=C(NCc1cccs1)[C@@H]1CN(C(=O)c2cccnc2)CCN1c1ccc(Cl)c(Cl)c1	1.56	1.78	Active	2.51	100	22.7	0.39	0	0	994			100
